Laboratory results taken from PMC5077689 (FEBS letters, 2016).

Tests used:
bovine lung sGC [1] = target: T1, bovine lung sGC (Bos taurus, UniProt P16068+P19687); assay: BAY 58-2667 activated sGC activity assay; type: biochemical; settings: 100μM inhibitor, 600μM GTP
T1 sequence (P19687 1-691): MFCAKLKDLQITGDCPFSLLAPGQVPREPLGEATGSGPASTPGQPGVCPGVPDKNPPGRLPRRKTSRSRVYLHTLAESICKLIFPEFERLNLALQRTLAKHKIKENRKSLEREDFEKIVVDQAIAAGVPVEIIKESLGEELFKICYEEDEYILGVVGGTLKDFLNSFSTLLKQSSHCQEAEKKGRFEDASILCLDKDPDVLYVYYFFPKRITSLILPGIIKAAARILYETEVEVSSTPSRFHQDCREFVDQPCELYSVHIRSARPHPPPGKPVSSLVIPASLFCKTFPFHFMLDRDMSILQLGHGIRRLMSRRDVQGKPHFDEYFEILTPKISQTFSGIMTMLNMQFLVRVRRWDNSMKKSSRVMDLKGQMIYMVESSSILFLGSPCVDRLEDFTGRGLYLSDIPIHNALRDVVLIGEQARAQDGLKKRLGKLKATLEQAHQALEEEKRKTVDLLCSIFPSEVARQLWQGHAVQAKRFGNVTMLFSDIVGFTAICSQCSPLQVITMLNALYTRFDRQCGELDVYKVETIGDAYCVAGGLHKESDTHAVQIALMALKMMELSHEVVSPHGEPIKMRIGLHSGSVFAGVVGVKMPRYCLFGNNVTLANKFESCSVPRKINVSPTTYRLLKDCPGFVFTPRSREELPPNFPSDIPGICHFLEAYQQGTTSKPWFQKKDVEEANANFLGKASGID
T1 sequence (P16068 1-619): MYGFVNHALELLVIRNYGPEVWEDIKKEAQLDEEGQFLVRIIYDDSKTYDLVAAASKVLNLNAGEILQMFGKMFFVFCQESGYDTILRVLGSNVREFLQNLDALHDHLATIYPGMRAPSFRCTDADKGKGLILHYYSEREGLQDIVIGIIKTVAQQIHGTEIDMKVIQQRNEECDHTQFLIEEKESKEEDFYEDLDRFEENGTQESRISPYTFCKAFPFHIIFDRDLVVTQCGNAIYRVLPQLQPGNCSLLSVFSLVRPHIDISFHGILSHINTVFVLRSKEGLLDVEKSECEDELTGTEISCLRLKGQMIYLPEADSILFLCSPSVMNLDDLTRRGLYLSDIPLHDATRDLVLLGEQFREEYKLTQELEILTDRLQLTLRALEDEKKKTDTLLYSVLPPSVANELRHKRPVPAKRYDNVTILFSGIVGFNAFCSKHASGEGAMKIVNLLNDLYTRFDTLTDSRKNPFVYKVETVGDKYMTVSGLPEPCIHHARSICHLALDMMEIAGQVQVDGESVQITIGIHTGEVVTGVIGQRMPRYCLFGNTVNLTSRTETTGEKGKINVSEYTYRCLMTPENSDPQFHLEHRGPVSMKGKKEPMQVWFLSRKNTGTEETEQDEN
How it was run: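 Bovine lung sGC, diluted 17-fold in 50mM Tris pH 7.5, 5mM MgCl2, 2mM BME, 20% sucrose, 0.5mg/ml BSA, used at 1nM. Preincubated 10 min at 37°C with varying BAY 58-2667 and inhibitor in 5mM MgCl2. 0.5% DMSO served as control. GTP added to start. Stopped by boiling; cGMP measured by ELISA. Triplicate, 3 independent experiments; SEM.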

full length sGC = target: T2, full length sGC (Bos taurus, UniProt P16068+P19687); assay: Size exclusion chromatography for sGC aggregation; settings: 200μM compound, data not shown
T2 sequence (P19687 1-691): T1 sequence (P19687 1-691)
T2 sequence (P16068 1-619): T1 sequence (P16068 1-619)

bovine lung sGC [2] = target: T1, bovine lung sGC; assay: BAY 41-2272 stimulated sGC activity assay; type: biochemical; settings: 100μM inhibitor, range of BAY 41-2272, presence and absence of 1μM SNAP, 500μM GTP
bovine lung sGC [3] = target: T1, bovine lung sGC; assay: NO; type: biochemical
How it was run: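 Screening and kinetics used bovine lung sGC diluted 17-fold in 50mM Tris pH 7.5, 5mM MgCl2, 2mM BME, 20% sucrose, 0.5mg/ml BSA. 1nM enzyme was preincubated with inhibitor 10 min at 37°C in 50mM Tris pH 7.5, 2mM BME, 5mM MgCl2. DMSO-matched controls (1–2.5%). GTP plus 100μM SNAP started a 10 min, 37°C reaction, stopped by 10 min boiling. cGMP measured by ELISA; 3 independent experiments.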

sGC catalytic domain = target: T3, sGC catalytic domain (Homo sapiens, UniProt Q02108+Q02153); assay: Purified sGC catalytic domain activity assay; type: biochemical; settings: 1μM catalytic domain, 3 GTP concentrations, inhibitor 0–600μM
T3 sequence (Q02108 481-608 limits assumed): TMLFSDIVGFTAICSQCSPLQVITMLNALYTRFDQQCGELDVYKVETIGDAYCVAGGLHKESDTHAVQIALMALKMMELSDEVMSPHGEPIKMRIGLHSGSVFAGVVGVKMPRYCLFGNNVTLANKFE
T3 sequence (Q02153 421-554 limits assumed): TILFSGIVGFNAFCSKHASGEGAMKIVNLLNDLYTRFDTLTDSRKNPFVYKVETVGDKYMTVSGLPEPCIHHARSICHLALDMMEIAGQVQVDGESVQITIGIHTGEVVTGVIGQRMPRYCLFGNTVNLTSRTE
How it was run: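 Heterodimeric α1/β1 catalytic domain was co-purified from mixed cell pellets by His-tag Ni-NTA (30–300mM imidazole elution steps). The tag was removed with TEV, and the protein gel-filtered in 50mM HEPES pH 7, 150mM NaCl and stored at −80°C. Inhibitor was preincubated with domain 10 min at 37°C with Mg2+. GTP started the reaction, stopped by boiling after 10 min. cGMP measured by ELISA; triplicate; SEM.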

SHV-1 β-lactamase = SHV-1 β-lactamase (Klebsiella pneumoniae, UniProt P0AD64); assay: Promiscuous inhibition test with SHV-1 β-lactamase; type: biochemical; settings: Fig S1
Sequence of SHV-1 β-lactamase (P0AD64 22-286): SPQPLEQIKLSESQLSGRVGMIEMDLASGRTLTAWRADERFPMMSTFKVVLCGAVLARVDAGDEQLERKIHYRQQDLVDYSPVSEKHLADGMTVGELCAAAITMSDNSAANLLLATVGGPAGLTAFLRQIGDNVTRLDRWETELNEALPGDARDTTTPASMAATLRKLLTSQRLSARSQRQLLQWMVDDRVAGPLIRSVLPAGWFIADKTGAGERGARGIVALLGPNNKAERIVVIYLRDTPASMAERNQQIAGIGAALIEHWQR

[4] = Compound aggregation by dynamic light scattering; type: physicochemical; settings: DYNAPRO, Fig S2

Nc1nc(=O)[nH]nc1Nc1ccc(O)cc1 [Compound 1]
inhibition of BAY 58-2667 activated sGC (bovine lung sGC [1]): 96%
sGC aggregation caused by compound (size exclusion chromatography) (full length sGC): did not cause sGC aggregation
inhibition of BAY 41-2272 stimulated sGC (bovine lung sGC [2]): inhibited
inhibition of NO stimulated sGC activity, initial screen (bovine lung sGC [3]; 1nM sGC, 25μM GTP, 100μM SNAP, 10μM inhibitor): substantial inhibition
α-value (mixed inhibition model) (bovine lung sGC [3]; global fit of steady state inhibition data, 100μM SNAP): 3.6
inhibition mechanism (bovine lung sGC [3]; judged from α-value of mixed model fit): mostly non-competitive
inhibition of the purified catalytic domain (in words) (sGC catalytic domain): did not observe significant inhibition
inhibition of SHV-1 β-lactamase (SHV-1 β-lactamase): did not inhibit
aggregate formation (dynamic light scattering) [4]: do not form detectably large aggregates
